Measured values as given in PubChem BioAssay AID624095 (The Scripps Research Institute Molecular Screening Center, 2012).
Activity calls are given as the source filed them.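 The calls were made as follows: active = MIC at a fourfold reduction of 10 µM or lower; inactive = MIC at a fourfold reduction above 10 µM.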

What was measured:
[1] = test system: IMP-1 P. aeruginosa KN20 growth with imipenem, OD600; assay: growth inhibition synergy, KN20 P. aeruginosa with imipenem – strain KN20, clinical isolate, powder samples, VIM-2 MBL inhibitor project, late-stage follow-up (AID 624095)
Summary of the method: (§1)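 Compound dosing: Checkerboard two-fold serial dilutions, compound across rows | System: Log-phase bacteria | Medium: Mueller-Hinton broth with adjusted cations (CAMHB) | Measured by: Turbidity measured by optical absorbance | Incubation: Bacterial incubation of at least 18 h, 37 °C, aerobic | Also added: Imipenem in two-fold serial dilutions, orthogonal to compound | Read-out: MIC per CLSI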

[2] = as above; conditions: IMP-1 P. aeruginosa KN20 growth with imipenem, OD600; measured here: max imipenem fold potentiation; stronger effect = higher value
Summary of the method: as §1

| MIC [1] | Compound | fold potentiation [2] |
| --- | --- | --- |
| > 50 µM (inactive) | O=C(CN1C(=O)/C(=C/c2c(Cl)ccc(Cl)c2Cl)SC1=S)NCc1ccccn1 | – |
| > 50 µM (inactive) | O=C(CN1C(=O)/C(=C/c2c(Cl)cccc2Cl)SC1=S)NN1CCN(Cc2ccccc2)CC1 | – |
| > 50 µM (inactive) | CC(=O)N1CCN(NC(=O)CN2C(=O)/C(=C/c3c(Cl)cccc3Cl)SC2=S)CC1 | – |
| > 100 µM (inactive) | CCN(CC)OC(=O)CN1C(=O)/C(=C/c2c(Cl)cccc2Cl)SC1=S | – |
| > 50 µM (inactive) | O=C(CN1C(=O)/C(=C/c2c(Cl)cccc2Cl)SC1=S)NN1CCN(C(=O)c2ccccc2)CC1 | – |
| > 100 µM (inactive) | O=C(O)CN1C(=O)/C(=C/c2c(Cl)cccc2Cl)SC1=S | – |
| > 50 µM (inactive) | CN1CCN(C(=O)CN2C(=O)/C(=C/c3c(Cl)ccc(Cl)c3Cl)SC2=S)CC1 | – |
| > 50 µM (inactive) | CN1CCN(NC(=O)CN2C(=O)/C(=C/c3c(Cl)ccc(C(F)(F)F)c3Cl)SC2=S)CC1 | 2 |
| > 100 µM (inactive) | CN1CCN(NC(=O)CN2C(=O)/C(=C/c3c(Cl)cccc3Cl)SC2=S)CC1 | – |
| > 100 µM (inactive) | O=C(CN1C(=O)/C(=C/c2c(Cl)cccc2Cl)SC1=S)NN1CCCCC1 | – |
| > 50 µM (inactive) | CN1CCN(NC(=O)CN2C(=O)/C(=C/c3c(C(F)(F)F)ccc(Cl)c3Cl)SC2=S)CC1 | – |
| > 50 µM (inactive) | O=C(O)CN1C(=O)/C(=C/c2c(F)cccc2C(F)(F)F)SC1=S | – |
| > 50 µM (inactive) | O=C(CN1C(=O)/C(=C/c2c(Cl)cccc2Cl)SC1=S)NN1CCNCC1 | – |
| > 50 µM (inactive) | O=C(CN1C(=O)/C(=C/c2c(Cl)ccc(Cl)c2Cl)SC1=S)NN1CCCCC1 | – |
| > 100 µM (inactive) | CC(C)(C)OC(=O)N1CCN(NC(=O)CN2C(=O)/C(=C/c3c(Cl)cccc3Cl)SC2=S)CC1 | – |
| > 50 µM (inactive) | CN1CCN(NC(=O)CN2C(=O)/C(=C/c3c(Cl)ccc(Cl)c3Cl)SC2=S)CC1 | 2 |
| > 50 µM (inactive) | O=C(CN1C(=O)/C(=C/c2c(Cl)ccc(Cl)c2Cl)SC1=S)NN1CCNCC1 | – |
| > 100 µM (inactive) | O=C(CN1C(=O)/C(=C/c2c(Cl)cccc2Cl)SC1=S)NCc1ccccn1 | – |
| > 50 µM (inactive) | CN1CCN(NC(=O)CN2C(=O)/C(=C/c3c(F)cccc3Cl)SC2=S)CC1 | 2 |
| > 50 µM (inactive) | CN1CCN(NC(=O)CN2C(=O)/C(=C/c3c(F)cccc3C(F)(F)F)SC2=S)CC1 | – |
| > 50 µM (inactive) | CC(C)N1CCN(NC(=O)CN2C(=O)/C(=C/c3c(Cl)cccc3Cl)SC2=S)CC1 | – |
| > 50 µM (inactive) | CC(C)(C)OC(=O)N1CCN(NC(=O)CN2C(=O)/C(=C/c3c(Cl)ccc(Cl)c3Cl)SC2=S)CC1 | – |
